Data: ChEMBL document CHEMBL2407024, “Antimicrobial activity of imidazo[1,5-a]quinoxaline derivatives with pyridinium moiety” (Eur J Med Chem, 2013)

How the values were obtained:
[1] = Acute toxicity in ip dosed mouse; type: organism-based; settings: in vivo
Outline: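 Mice; each compound given at 5 dose levels, 10 animals per dose (n = 50 per compound). Animals observed for 72 h; toxicity expressed as average lethal dose (LD50) calculated from mortality across dose groups.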

Candida albicans [2] = experiment: Fungicidal activity against Candida albicans 885-653 after 6 hrs; type: functional; settings: 885-653, 6 h
Outline: (§1)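 Tubes of test compound (5 to 500 per ml, 1 mL in nutrient agar) with fungi were incubated at 26 °C for 6 h. Inocula were then prepared in Sabouraud dextrose broth and incubated at 26 °C. The fungicidal concentration is the one giving total cell death.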

[3] = tested on: Trichophyton mentagrophytes; experiment: Fungicidal activity against Trichophyton mentagrophytes after 6 hrs; type: functional; outline: as §1
Aspergillus niger [4] = experiment: Fungicidal activity against Aspergillus niger BKMF-1119 after 6 hrs; type: functional; settings: BKMF-1119, 6 h; outline: as §1
Pseudomonas aeruginosa [5] = experiment: Bactericidal activity against Pseudomonas aeruginosa 9027 after 4 hrs; type: functional; settings: Pseudomonas aeruginosa, 9027, 4 h
Outline: (§2)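 Tubes contained 1 mL test compound in nutrient agar, 5 to 500 per ml. Bacteria in normal saline broth (3 × 10⁵ cfu/ml, 1 mL) were added and held 4 h, then transferred onto meal-peptone agar plates and incubated at 37 °C. MBC is the dilution giving total cell death.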

Escherichia coli [6] = experiment: Bactericidal activity against Escherichia coli F-50 after 4 hrs; type: functional; settings: F-50, 4 h; outline: as §2
Bacillus cereus [7] = experiment: Bactericidal activity against Bacillus cereus 8035 after 4 hrs; type: functional; settings: Bacillus cereus, 8035, 4 h; outline: as §2
Staphylococcus aureus [8] = experiment: Bactericidal activity against Staphylococcus aureus 209p after 4 hrs; type: functional; outline: as §2
Candida albicans [9] = experiment: Antifungal activity against Candida albicans 885-653 measured every 24 hrs for 14 days by conventional dilution method; type: functional
Outline: (§3)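 Dilution assay in Sabouraud dextrose broth, inoculum 2 × 10^3–4 cfu/ml. MIC is the lowest concentration with no visible growth after 14 days of incubation. Run alongside a positive growth control and standard drug controls. Tests in duplicate, repeated twice.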

[10] = tested on: Trichophyton mentagrophytes; experiment: Antifungal activity against Trichophyton mentagrophytes measured every 24 hrs for 14 days by conventional dilution method; type: functional; outline: as §3
Aspergillus niger [11] = experiment: Antifungal activity against Aspergillus niger BKMF-1119 measured every 24 hrs for 14 days by conventional dilution method; type: functional; outline: as §3
Escherichia coli [12] = experiment: Antibacterial activity against Escherichia coli F-50 measured every 24 hrs for 5 days by conventional dilution method; type: functional
Outline: (§4)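 Broth dilution in nutrient broth, inoculum 3 × 10⁵ cfu/ml. MIC is the lowest concentration showing no growth, read visually every 24 h over 5 days. Run alongside a positive growth control and standard drug controls. Tests in duplicate, repeated twice.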

Bacillus cereus [13] = experiment: Antibacterial activity against Bacillus cereus 8035 measured every 24 hrs for 5 days by conventional dilution method; type: functional; outline: as §4
Staphylococcus aureus [14] = experiment: Antibacterial activity against Staphylococcus aureus 209p measured every 24 hrs for 5 days by conventional dilution method; type: functional; outline: as §4
Pseudomonas aeruginosa [15] = experiment: Antibacterial activity against Pseudomonas aeruginosa 9027 measured every 24 hrs for 5 days by conventional dilution method; type: functional; outline: as §4

## CCCCCCCCC[n+]1cccc(-c2nc(-c3ccccc3)c3c(=O)n(CCCCCC)c4ccccc4n23)c1.[I-]
[1]
  LD50: 52.5 mg/kg
Candida albicans [2]
  MFC: 500 µg/mL
[3]
  MFC: > 500 µg/mL
Aspergillus niger [4]
  MFC: > 500 µg/mL
Pseudomonas aeruginosa [5]
  MBC: > 500 µg/mL
Escherichia coli [6]
  MBC: > 500 µg/mL
Bacillus cereus [7]
  MBC: 500 µg/mL
Staphylococcus aureus [8]
  MBC: 5 µg/mL
Candida albicans [9]
  MIC: 500 µg/mL
[10]
  MIC: > 500 µg/mL
Aspergillus niger [11]
  MIC: > 500 µg/mL
Escherichia coli [12]
  MIC: > 500 µg/mL
Bacillus cereus [13]
  MIC: 0.78 µg/mL
Staphylococcus aureus [14]
  MIC: 0.78 µg/mL
Pseudomonas aeruginosa [15]
  MIC: > 500 µg/mL

## CCCCCCn1c(=O)c2c(-c3ccccc3)nc(-c3ccc[n+](Cc4ccccc4)c3)n2c2ccccc21.[Cl-]
[1]
  LD50: 61.1 mg/kg
Candida albicans [2]
  MFC: 500 µg/mL
[3]
  MFC: > 500 µg/mL
Aspergillus niger [4]
  MFC: > 500 µg/mL
Pseudomonas aeruginosa [5]
  MBC: > 500 µg/mL
Escherichia coli [6]
  MBC: > 500 µg/mL
Bacillus cereus [7]
  MBC: > 500 µg/mL
Staphylococcus aureus [8]
  MBC: 50 µg/mL
Candida albicans [9]
  MIC: 7.8 µg/mL
[10]
  MIC: 500 µg/mL
Aspergillus niger [11]
  MIC: > 500 µg/mL
Escherichia coli [12]
  MIC: > 500 µg/mL
Bacillus cereus [13]
  MIC: 6.3 µg/mL
Staphylococcus aureus [14]
  MIC: 0.97 µg/mL
Pseudomonas aeruginosa [15]
  MIC: > 500 µg/mL
